Series [1] has as its system HaCaT. The series can be described thus: Antihyperproliferative activity against human HaCaT cells after 48 hrs by phase contrast microscopy. Type of series: functional, cell-based. Put shortly:
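HaCaT keratinocytes were exposed for 48 h, then dispersed cells were counted under phase contrast. Inhibition was (1 − test/control) × 100, with test N = 3 and control N = 6–8, checked by Student's t test (P < 0.05). IC50 came from nonlinear regression.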

The subject of series [2] is HaCaT. The series is described as follows: Cytotoxicity against human HaCaT cells assessed as LDH release at 2 uM after 4 hrs by UV method. Type of series: cell-based. In short, it runs like this: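 HaCaT cells were given compound at 2 μM for 4 h at 37 °C. Extracellular LDH in the supernatant was read by the UV method with pyruvate and NADH and reported as mU/mL. Vehicle control was 0.2% DMSO in medium; Brij 35 plus ultrasound was the positive control. N = 3.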

The test system of series [3] is HaCaT. The series can be described thus: Induction of superoxide generation in human HaCaT cells at 5 micomol/L after 18 hrs by flow cytometry (reference value: 367.5 +/- 80.1 ). Format: functional. In short, it runs like this: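 HaCaT cells grown 24 h at 37 °C in DMEM with 10% FBS, then given compound at 5 μM for 18 h (0.1% DMSO final). DHE loaded for 30 min in the dark. Cells trypsinized and 2-OH-E⁺ fluorescence measured by flow cytometry (FL2, 550–600 nm) on 10000 live cells, dead cells gated out. Mean fluorescence intensity, mean ± SD, N = 3. DMSO-only control.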

Series [4] has as its target T1, NADPH--cytochrome P450 reductase (Homo sapiens, UniProt P16435).
T1 sequence (P16435 whole entry): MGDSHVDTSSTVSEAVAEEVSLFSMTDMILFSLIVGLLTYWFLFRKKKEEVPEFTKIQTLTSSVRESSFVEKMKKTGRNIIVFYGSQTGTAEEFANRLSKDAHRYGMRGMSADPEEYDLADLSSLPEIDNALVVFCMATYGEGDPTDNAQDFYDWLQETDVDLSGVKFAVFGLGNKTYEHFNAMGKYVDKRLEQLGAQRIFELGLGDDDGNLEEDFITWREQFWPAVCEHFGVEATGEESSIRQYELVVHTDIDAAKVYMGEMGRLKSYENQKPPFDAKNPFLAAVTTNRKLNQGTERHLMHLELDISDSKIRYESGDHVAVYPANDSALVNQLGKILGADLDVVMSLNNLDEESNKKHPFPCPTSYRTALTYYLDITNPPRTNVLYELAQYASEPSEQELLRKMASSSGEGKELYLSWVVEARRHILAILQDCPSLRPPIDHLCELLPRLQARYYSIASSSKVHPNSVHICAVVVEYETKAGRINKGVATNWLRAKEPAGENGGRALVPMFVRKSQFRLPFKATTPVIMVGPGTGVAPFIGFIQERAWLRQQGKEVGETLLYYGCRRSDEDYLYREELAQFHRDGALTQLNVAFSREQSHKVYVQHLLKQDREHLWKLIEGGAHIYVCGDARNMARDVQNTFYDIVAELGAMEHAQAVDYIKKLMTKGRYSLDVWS
The series is described as follows: Activity of human recombinant cytochrome P450 reductase assessed as rate of superoxide generation measuring SOD-inhibitable reduction of succinoylated cytochrome c per 2 mU enzyme at 100 umol/ml by spectrophotometry in presence of catalase and DTPA (reference value: 0.2 +/- 0.1 micomol/L/min).

In series [5] the target is NQO1 protein (Homo sapiens) (UniProt Q3B792). The series is described as follows: Activity of human recombinant NQO-1 assessed as rate of superoxide generation measuring SOD-inhibitable reduction of succinoylated cytochrome c per unit enzyme at 25 umol/ml by spectrophotometry in presence of catalase and DTPA (reference value: 0.2 +/- 0.1 micomol/L/min).
Series [6] deals with HaCaT. The series can be described thus: Induction of superoxide generation in human HaCaT cells at 50 uM after 30 min by flow cytometry (reference value: 7.1 +/- 5.2 ). Type of series: functional.
Series [7] relates to HaCaT. The series is described as follows: Activity in dicoumarol-treated human HaCaT cells assessed as superoxide generation by flow cytometry (reference value: 407.59 +/- 68.7 ). Format: functional.
In series [8] the test system is HaCaT. The series is described as follows: Ratio of compound IC50 to beta-lapachone IC50 for human HaCaT cells. Format: functional.
For series [9], the system named is HaCaT. The series can be described thus: Ratio of compound IC50 to anthralin IC50 for human HaCaT cells. Type of series: functional.

A value given as a limit tells only on which side of the number the result lay.

NQO1 protein (Homo sapiens), sequence (Q3B792 as listed by the source): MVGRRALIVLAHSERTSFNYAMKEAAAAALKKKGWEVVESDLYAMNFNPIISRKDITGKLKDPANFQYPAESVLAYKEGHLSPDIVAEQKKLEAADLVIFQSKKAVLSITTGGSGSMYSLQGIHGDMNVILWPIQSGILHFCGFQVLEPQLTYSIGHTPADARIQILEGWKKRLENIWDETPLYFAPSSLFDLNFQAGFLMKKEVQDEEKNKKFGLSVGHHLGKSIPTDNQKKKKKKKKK

In the series with HaCaT [1], `O=Cc1cc2c(o1)C(=O)c1ccccc1C2=O` came in with an IC50 of 2.76 µM. For the same compound, in the series on HaCaT [2], the Activity is 186 mU/ml.
For `CCC(=O)c1cc2c(OC(C)=O)c3ccccc3c(OC(C)=O)c2o1` the same measures were 0.8 µM and 185 mU/ml.
`COc1c2ccccc2c(OC)c2oc(C(=O)c3ccccc3)cc12`: in the series on HaCaT [1], the IC50 is > 30 µM.
Turning to `O=C(OCc1cccs1)c1cc2c(o1)C(=O)c1ccccc1C2=O`, in the series with HaCaT [1], the IC50 is 14.3 µM. This lies in the double-digit micromolar range.
The same measure, in the same setting: to `O=C(OCc1ccccc1)c1cc2c(o1)C(=O)c1ccccc1C2=O` belongs > 30 µM.
`CCOC(=O)c1cc2c(o1)C(=O)c1ccccc1C2=O` came in with a concentration for half-maximal inhibition (IC50) with HaCaT [1] of 0.61 µM. Further, the Activity with HaCaT [2] turned out to be 187 mU/ml.
Consider `CCc1cc2c(o1)C(=O)c1ccccc1C2=O`, for which the IC50 with HaCaT [1] is 12.2 µM.
The same measure, in the same setting: the same measure for `O=C(Oc1ccccc1)c1cc2c(o1)C(=O)c1ccccc1C2=O`: > 30 µM.
The compound `CCN(CC)C(=O)c1cc2c(o1)C(=O)c1ccccc1C2=O` displayed a half-inhibitory concentration (IC50) with HaCaT [1] of 0.24 µM. Further, the Activity with HaCaT [2] is 226 mU/ml.
For `CC(C)OC(=O)c1cc2c(o1)C(=O)c1ccccc1C2=O`, in the series with HaCaT [1], half-maximal inhibition (IC50) was put at 0.99 µM.
The compound `O=C(c1ccco1)c1cc2c(o1)C(=O)c1ccccc1C2=O` came in with a half-maximal inhibitory concentration (IC50) in the series with HaCaT [1] of 0.55 µM. In addition, in the series with HaCaT [2], the Activity was found to be 167 mU/ml.
Compound `O=C1c2ccccc2C(=O)c2oc(/C=N/O)cc21` showed an IC50 in the series with HaCaT [1] of 2.34 µM.
In the case of `CC(=O)c1cc2c(o1)C(=O)c1ccccc1C2=O` [NAPABUCASIN], the Flu intensity with HaCaT [3] worked out at 725.5; in the series on HaCaT [6], 20.5; with HaCaT [7], 741.4. Further, the Activity in the series on HaCaT [2] worked out at 255 mU/ml; in series [4], 3 µmol/L/min; in series [5], 1.4 µmol/L/min.
Turning to `O=C1c2ccccc2C(=O)c2oc(-c3nnn[nH]3)cc21`, in the series with HaCaT [1], the IC50 was > 30 µM. The Activity in the series on HaCaT [2] was found to be 380 mU/ml.
`CCC(=O)c1cc2c(o1)C(=O)c1ccccc1C2=O` yielded an IC50 in the series on HaCaT [1] of 0.63 µM. Also, the Activity in the series with HaCaT [2] amounted to 270 mU/ml.
In the series on HaCaT [1], `O=C1c2ccccc2C(=O)c2oc([N+](=O)[O-])cc21` came in with an IC50 of 2 µM.
Same read-out and setting: the same measure for `CC(C)C(=O)c1cc2c(o1)C(=O)c1ccccc1C2=O`: 0.44 µM.
In the series on HaCaT [1], `COC(=O)c1cc2c(o1)C(=O)c1ccccc1C2=O` returned a half-maximal inhibitory concentration (IC50) of 0.92 µM. Besides, the Activity in the series on HaCaT [2] was determined as 190 mU/ml.
With `Cc1cc2c(o1)C(=O)c1ccccc1C2=O`, the Flu intensity in the series on HaCaT [3] is given as 420.2; in the series with HaCaT [6], 6.4; in the series with HaCaT [7] it was 830.9. The same compound yielded a concentration for half-maximal inhibition (IC50) in the series with HaCaT [1] of 7.54 µM. The Activity in series [4] worked out at 1.2 µmol/L/min; in series [5], 0.2 µmol/L/min.
Consider `O=C(O)/C=C/c1cc2c(o1)C(=O)c1ccccc1C2=O`, for which the IC50 with HaCaT [1] is > 30 µM.
`CCOC(=O)C(=Cc1cc2c(o1)C(=O)c1ccccc1C2=O)C(=O)OCC` returned an IC50 with HaCaT [1] of 1.11 µM. In addition, the Activity with HaCaT [2] was 186 mU/ml.
For the compound `CCc1noc(-c2cc3c(o2)C(=O)c2ccccc2C3=O)n1`, the values for the Flu intensity in the series on HaCaT [3], in the series with HaCaT [6] and with HaCaT [7] were 1287, 17 and 1279, respectively. In addition, the results for the “Ratio IC50” value in the series with HaCaT [8] and with HaCaT [9] were 5 and 4, respectively. The same compound yielded a half-inhibitory concentration (IC50) with HaCaT [1] of 0.17 µM. Besides, the figures for the Activity (with HaCaT [2]; in series [4]; in series [5]) were 157 mU/ml, 1.8 µmol/L/min and 1.9 µmol/L/min, respectively.
As to `O=C1c2ccccc2C(=O)c2occc21`, the Flu intensity was 452.5 in the series on HaCaT [3], 13 with HaCaT [6] and 601.1 in the series on HaCaT [7]. Further, the half-inhibitory concentration (IC50) in the series on HaCaT [1] came out at 3.85 µM. In addition, the Activity in series [4] was 2.2 µmol/L/min; in series [5], 0.4 µmol/L/min.
On to `O=C(OC1CCCCC1)c1cc2c(o1)C(=O)c1ccccc1C2=O`, for which the IC50 with HaCaT [1] worked out at 2.93 µM.
As to `O=C1c2c(O)cccc2Cc2cccc(O)c21` [ANTHRALIN], in the series on HaCaT [2], the Activity was determined as 239 mU/ml.
Regarding `CCC(=O)c1cc2c(OC)c3ccccc3c(OC)c2o1`, the IC50 in the series on HaCaT [1] is > 30 µM.
In the case of `CC(C)COC(=O)c1cc2c(o1)C(=O)c1ccccc1C2=O`, in the series on HaCaT [1], the IC50 was found to be 2.86 µM.
For `N#Cc1cc2c(o1)C(=O)c1ccccc1C2=O`, half-maximal inhibition in the series on HaCaT [1] (IC50) was put at 0.89 µM. The Activity in the series on HaCaT [2] is recorded as 181 mU/ml.
On to `O=C(O)c1cc2c(o1)C(=O)c1ccccc1C2=O`, for which the IC50 in the series on HaCaT [1] was > 30 µM.
`CC1=CC(=O)c2ccccc2C1=O` [MENADIONE]: the results for the Flu intensity with HaCaT [3], in the series on HaCaT [6] and in the series on HaCaT [7] were 431.9, 44 and 457.2, respectively. In the series on HaCaT [1], the half-maximal inhibitory concentration (IC50) was 15.8 µM. The figures for the Activity in [4] and in [5] were 2.1 µmol/L/min and 1 µmol/L/min, respectively.
Regarding `CCOC(=O)/C=C/c1cc2c(o1)C(=O)c1ccccc1C2=O`, the IC50 with HaCaT [1] worked out at 2.51 µM. In other words, the single-digit micromolar range.
For `CC(=O)Oc1c2ccccc2c(OC(C)=O)c2oc(C(=O)c3ccccc3)cc12`, in the series with HaCaT [1], inhibition was half-maximal at 0.92 µM (IC50). For the same compound, in the series on HaCaT [2], the Activity turned out to be 193 mU/ml.
In turn, `N#Cc1ccc(/C=C/c2cc3c(o2)C(=O)c2ccccc2C3=O)cc1` gave a concentration for half-maximal inhibition (IC50) in the series on HaCaT [1] of 7.73 µM. This lies in the single-digit micromolar range.
For the compound `CC1(C)CCC2=C(O1)c1ccccc1C(=O)C2=O` [LAPACHONE], the concentration for half-maximal inhibition (IC50) in the series with HaCaT [1] was 0.9 µM. In addition, in the series on HaCaT [2], the Activity is recorded as 268 mU/ml.
Take `O=C(c1cccnc1)c1cc2c(o1)C(=O)c1ccccc1C2=O`: it took 0.37 µM to reach half-maximal inhibition in the series on HaCaT [1] (IC50). For the same compound, the Activity in the series on HaCaT [2] was 202 mU/ml.
With `O=C1c2ccccc2C(=O)c2oc(/C=C/c3ccccc3)cc21`, the IC50 in the series on HaCaT [1] was > 30 µM.
Consider `O=C(c1ccccc1)c1cc2c(o1)C(=O)c1ccccc1C2=O`, for which the IC50 in the series with HaCaT [1] amounted to 0.72 µM. For the same compound, the Activity in the series on HaCaT [2] is 318 mU/ml.
On the same counts, the results for `O=C(c1cc2c(o1)C(=O)c1ccccc1C2=O)c1cccs1` are 0.67 µM and 169 mU/ml.
In the series with HaCaT [1], `CCCOC(=O)c1cc2c(o1)C(=O)c1ccccc1C2=O` gave a concentration for half-maximal inhibition (IC50) of 1.32 µM.
Still for that read-out and setting: to `O=C(OCc1ccco1)c1cc2c(o1)C(=O)c1ccccc1C2=O` belongs 8.23 µM.
